# According to the M2OR odorant receptor database:
# How the values were obtained:
# Settings in all cases: stereoisomer not certain
# O1440 [1] = tested on: T1, O1440
# T1 sequence (whole entry): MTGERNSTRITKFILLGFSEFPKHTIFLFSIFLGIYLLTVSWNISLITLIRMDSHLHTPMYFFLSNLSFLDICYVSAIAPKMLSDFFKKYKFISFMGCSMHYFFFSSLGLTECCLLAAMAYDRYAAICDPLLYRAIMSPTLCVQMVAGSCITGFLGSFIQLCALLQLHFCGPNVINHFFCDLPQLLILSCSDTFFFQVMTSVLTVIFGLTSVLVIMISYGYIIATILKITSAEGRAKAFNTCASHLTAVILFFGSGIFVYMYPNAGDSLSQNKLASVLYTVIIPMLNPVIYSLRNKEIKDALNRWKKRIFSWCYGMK
# Procedure, shortened: (§1)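 Each entry records the cell line, G-protein, co-transfected protein and tags used. Methods varied with the source, often transient luciferase assays in mammalian cell lines. A receptor–molecule pair is called responsive (active) if the original authors judged its signal statistically different from baseline and non-responsive (inactive) otherwise.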
# O1440 [2] = tested on: T2, O1440; remark: listed apart in the source
# T2 sequence (whole entry): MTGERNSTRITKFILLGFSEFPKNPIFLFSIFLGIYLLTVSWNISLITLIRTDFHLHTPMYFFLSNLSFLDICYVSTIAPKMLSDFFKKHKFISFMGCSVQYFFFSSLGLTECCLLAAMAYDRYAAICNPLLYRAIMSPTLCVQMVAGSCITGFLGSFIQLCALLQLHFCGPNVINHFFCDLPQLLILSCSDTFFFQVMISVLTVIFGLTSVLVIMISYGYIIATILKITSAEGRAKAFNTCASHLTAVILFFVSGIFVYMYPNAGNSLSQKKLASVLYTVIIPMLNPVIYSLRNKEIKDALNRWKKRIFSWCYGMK
# Procedure, shortened: as §1
# O14A2 I133V = tested on: O14A2 I133V
# Procedure, shortened: as §1
# O14CZ = tested on: O14CZ
# Procedure, shortened: as §1
# O14I1 V36A D50N Y216C = tested on: O14I1 V36A D50N Y216C
# Procedure, shortened: as §1
# O14J1 N3Y = tested on: O14J1 N3Y
# Procedure, shortened: as §1
# O14K1 D119Y = tested on: O14K1 D119Y
# Procedure, shortened: as §1
# O2A25 = tested on: O2A25
# Procedure, shortened: as §1
# O2AE1 = tested on: O2AE1
# Procedure, shortened: as §1
# O2AJ1 = tested on: O2AJ1
# Procedure, shortened: as §1
# O2A25, sequence (as listed by the source): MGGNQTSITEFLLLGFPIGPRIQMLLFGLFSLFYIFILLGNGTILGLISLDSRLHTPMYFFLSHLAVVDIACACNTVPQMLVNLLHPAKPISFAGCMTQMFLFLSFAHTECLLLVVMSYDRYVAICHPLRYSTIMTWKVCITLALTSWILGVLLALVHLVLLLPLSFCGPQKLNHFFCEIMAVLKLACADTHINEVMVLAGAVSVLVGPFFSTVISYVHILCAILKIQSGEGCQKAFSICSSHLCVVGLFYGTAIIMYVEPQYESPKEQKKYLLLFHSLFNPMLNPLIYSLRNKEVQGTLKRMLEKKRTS
# O14K1 D119Y, sequence (as listed by the source, stated change not applied): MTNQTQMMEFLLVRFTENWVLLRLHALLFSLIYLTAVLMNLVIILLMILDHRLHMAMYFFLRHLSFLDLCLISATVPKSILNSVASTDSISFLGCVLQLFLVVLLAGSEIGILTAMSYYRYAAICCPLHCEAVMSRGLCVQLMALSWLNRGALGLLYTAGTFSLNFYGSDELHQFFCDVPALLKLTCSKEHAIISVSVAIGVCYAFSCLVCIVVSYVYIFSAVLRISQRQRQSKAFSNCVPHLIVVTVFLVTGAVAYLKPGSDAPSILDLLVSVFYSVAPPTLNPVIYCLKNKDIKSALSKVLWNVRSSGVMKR
# O14J1 N3Y, sequence (as listed by the source): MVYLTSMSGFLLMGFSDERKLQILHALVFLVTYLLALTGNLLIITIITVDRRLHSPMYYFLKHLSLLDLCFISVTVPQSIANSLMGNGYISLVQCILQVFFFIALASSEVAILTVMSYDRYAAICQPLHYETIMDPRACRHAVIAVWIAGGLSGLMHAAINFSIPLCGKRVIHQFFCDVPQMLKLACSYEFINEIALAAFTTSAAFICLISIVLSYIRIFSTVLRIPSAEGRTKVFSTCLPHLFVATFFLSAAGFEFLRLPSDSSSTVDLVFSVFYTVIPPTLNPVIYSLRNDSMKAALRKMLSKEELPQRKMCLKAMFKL
# O14CZ, sequence (as listed by the source): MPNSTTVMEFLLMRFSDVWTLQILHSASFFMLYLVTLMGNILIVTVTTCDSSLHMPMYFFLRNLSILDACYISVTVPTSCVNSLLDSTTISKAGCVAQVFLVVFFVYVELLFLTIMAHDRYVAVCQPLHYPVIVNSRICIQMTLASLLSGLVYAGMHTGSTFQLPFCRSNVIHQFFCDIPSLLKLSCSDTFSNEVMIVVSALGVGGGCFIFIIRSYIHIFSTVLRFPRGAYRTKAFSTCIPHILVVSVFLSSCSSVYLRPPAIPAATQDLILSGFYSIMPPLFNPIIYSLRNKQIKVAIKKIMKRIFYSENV
# O14A2 I133V, sequence (as listed by the source, stated change not applied): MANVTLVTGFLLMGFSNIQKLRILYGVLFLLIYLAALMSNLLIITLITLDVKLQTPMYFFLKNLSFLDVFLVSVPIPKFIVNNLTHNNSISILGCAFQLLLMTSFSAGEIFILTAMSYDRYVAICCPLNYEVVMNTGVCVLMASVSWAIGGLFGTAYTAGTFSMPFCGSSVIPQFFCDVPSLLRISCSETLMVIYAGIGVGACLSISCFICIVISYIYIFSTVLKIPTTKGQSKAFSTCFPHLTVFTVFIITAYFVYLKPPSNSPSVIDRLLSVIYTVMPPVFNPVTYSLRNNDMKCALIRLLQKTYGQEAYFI
# O2AE1, sequence (as listed by the source): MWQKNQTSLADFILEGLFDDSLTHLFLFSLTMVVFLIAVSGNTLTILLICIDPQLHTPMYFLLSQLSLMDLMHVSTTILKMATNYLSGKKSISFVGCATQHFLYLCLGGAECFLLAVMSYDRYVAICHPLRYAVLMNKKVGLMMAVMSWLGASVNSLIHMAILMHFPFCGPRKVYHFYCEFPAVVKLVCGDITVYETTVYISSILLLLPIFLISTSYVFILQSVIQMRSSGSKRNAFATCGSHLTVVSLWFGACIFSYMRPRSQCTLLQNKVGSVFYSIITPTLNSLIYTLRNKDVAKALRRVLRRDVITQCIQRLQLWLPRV
# O2AJ1, sequence (as listed by the source): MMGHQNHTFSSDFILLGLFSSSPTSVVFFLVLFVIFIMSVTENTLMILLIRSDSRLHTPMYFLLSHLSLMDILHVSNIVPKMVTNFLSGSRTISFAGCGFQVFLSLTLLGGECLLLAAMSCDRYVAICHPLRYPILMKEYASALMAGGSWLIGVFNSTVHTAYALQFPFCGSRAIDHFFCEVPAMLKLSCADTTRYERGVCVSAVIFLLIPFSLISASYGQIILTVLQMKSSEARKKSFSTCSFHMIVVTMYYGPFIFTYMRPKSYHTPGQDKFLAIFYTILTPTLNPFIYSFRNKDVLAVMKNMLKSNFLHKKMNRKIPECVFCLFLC
smiles,measurement,setting,value
CC(=O)c1cc(C(C)(C)C)cc2c1CCC2(C)C,odorant receptor agonist call,O1440 [1],inactive
same,odorant receptor agonist call,O1440 [2],inactive
C=CCOC(=O)Cc1ccccc1,odorant receptor agonist call,O14A2 I133V,inactive
same,odorant receptor agonist call,O14CZ,inactive
same,odorant receptor agonist call,O14I1 V36A D50N Y216C,inactive
same,odorant receptor agonist call,O14J1 N3Y,inactive
same,odorant receptor agonist call,O14K1 D119Y,inactive
same,odorant receptor agonist call,O2A25,inactive
same,odorant receptor agonist call,O2AE1,inactive
same,odorant receptor agonist call,O2AJ1,inactive
CC(=O)c1cc2c(cc1C)C(C)(C)C(C)CC2(C)C (centres undefined),odorant receptor agonist call,O1440 [1],active
same,odorant receptor agonist call,O1440 [2],active
Cc1c([N+](=O)[O-])c(C)c([N+](=O)[O-])c(C(C)(C)C)c1[N+](=O)[O-],odorant receptor agonist call,O1440 [1],inactive
same,odorant receptor agonist call,O1440 [2],active
